# Test results taken from ChEMBL document CHEMBL1124865, “Synthesis and biological evaluation of a series of parenteral 3'-quaternary ammonium cephalosporins” (J Med Chem, 1990).
# Key:
# [1] = test system: Pseudomonas aeruginosa; test: Antibacterial activity against Pseudomonas aeruginosa X528; assay type: functional; settings: Pseudomonas aeruginosa; read-out: MIC
# [2] = test system: Escherichia coli; test: Antibacterial activity against Escherichia coli EC14; assay type: functional; settings: Escherichia coli; read-out: MIC
# [3] = test system: Streptococcus pyogenes; test: Antibacterial activity against Streptococcus pyogenes; assay type: functional; settings: Streptococcus pyogenes; read-out: MIC
# [4] = test system: Enterobacter cloacae; test: Antibacterial activity against Enterobacter cloacae 265A; assay type: functional; settings: Enterobacter cloacae; read-out: MIC
# [5] = test system: Serratia marcescens; test: Antibacterial activity against Serratia marcescens SE3; assay type: functional; settings: Serratia marcescens; read-out: MIC
# [6] = test system: Enterococcus faecium; test: Antibacterial activity against Enterococcus faecium; assay type: functional; settings: Enterococcus faecium; read-out: MIC
# [7] = test system: Pseudomonas aeruginosa; test: Antibacterial activity against Pseudomonas aeruginosa PS18; assay type: functional; settings: Pseudomonas aeruginosa; read-out: MIC
# [8] = test system: Staphylococcus aureus; test: Antibacterial activity against penicillin G resistance Staphylococcus aureus; assay type: functional; settings: Staphylococcus aureus; read-out: MIC
# [9] = species on record: Cavia porcellus; test: In vitro relative anticholinergic potential in isolated guinea pig trachea; assay type: functional
# Outline: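 Guinea pig trachea in Krebs' solution at 37.5 °C, 95% O2/5% CO2, pH 7.4, 2 g resting tension. Cumulative carbachol log dose-response curve (3-fold steps) run before and 30 min after adding antagonist at 1 mM. […] Tukey test on log2 dose ratios.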
# [10] = test system: Staphylococcus aureus; test: Antibacterial activity against penicillin G susceptible Staphylococcus aureus; assay type: functional; settings: Staphylococcus aureus; read-out: MIC
# [11] = test system: Streptococcus pneumoniae; test: Antibacterial activity against Streptococcus pneumoniae; assay type: functional; settings: Streptococcus pneumoniae; read-out: MIC
# [12] = test system: Klebsiella pneumoniae; test: Antibacterial activity against Klebsiella pneumoniae X26; assay type: functional; settings: Klebsiella pneumoniae; read-out: MIC
# [13] = test system: Enterobacter cloacae; test: Antibacterial activity against Enterobacter cloacae EB5; assay type: functional; settings: Enterobacter cloacae; read-out: MIC
# [14] = test system: Escherichia coli; test: Antibacterial activity against Escherichia coli TEM; assay type: functional; settings: Escherichia coli; read-out: MIC
# [15] = test system: Klebsiella pneumoniae; test: microbe, parasite or virus in culture; assay type: functional; settings: Klebsiella pneumoniae; read-out: MIC
# [16] = In vitro dose required for anticholinergic activity in isolated guinea pig trachea; assay type: functional
# [17] = test system: Escherichia coli; test: In vitro relative hydrolysis rate against Escherichia coli IIIa; assay type: functional
# Outline: (§1)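 Spectrophotometric hydrolysis at 265 nm, substrate exposed to partially purified cell-free β-lactamase preparations; rate expressed as percentage of the cephaloridine rate.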
# [18] = test system: Escherichia coli; test: In vivo efficacy against Escherichia coli infected mice treated at 1 hr and 5 hr post infection; assay type: functional; settings: Escherichia coli; read-out: ED50
# [19] = test system: Staphylococcus aureus; test: In vivo efficacy against Staphylococcus aureus infections in mice; assay type: functional; settings: Staphylococcus aureus; read-out: MIC
# [20] = test system: Enterobacter cloacae; test: In vitro relative hydrolysis rate against Enterobacter Ia; assay type: functional; outline: as §1
# [21] = test system: Escherichia coli; test: In vivo efficacy against Escherichia coli infections in mice; assay type: functional; settings: Escherichia coli; read-out: MIC
# [22] = test system: Staphylococcus aureus; test: In vitro relative hydrolysis rate against Staphylococcus aureus; assay type: functional; outline: as §1
# [23] = test system: Pseudomonas aeruginosa; test: In vivo efficacy against Pseudomonas aeruginosa infected mice treated at 1 hr and 5 hr post infection; assay type: functional; settings: Pseudomonas aeruginosa; read-out: ED50
# [24] = test system: Pseudomonas aeruginosa; test: In vivo efficacy against Pseudomonas aeruginosa infections in mice; assay type: functional; settings: Pseudomonas aeruginosa; read-out: MIC
# [25] = test system: Pseudomonas aeruginosa; test: In vitro relative hydrolysis rate against Pseudomonas Id; assay type: functional; outline: as §1
# [26] = test system: Staphylococcus aureus; test: In vivo efficacy against Staphylococcus aureus infected mice treated at 1 hr and 5 hr post infection; assay type: functional; settings: Staphylococcus aureus; read-out: ED50
# [27] = test system: Klebsiella pneumoniae; test: In vitro relative hydrolysis rate against Klebsiella IV; assay type: functional; outline: as §1
# [28] = test system: Canis familiaris; test: Percent of dose in dogs urine at the dose of 60 mg/kg.; assay type: functional, Canis lupus familiaris
# Outline: (§2)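 Overnight-fasted female mongrel dogs with a Foley bladder catheter; bolus into the cephalic vein. Plasma and urine collected before dosing and over 24 h after. Antibacterial activity measured by microbiological assay.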
# [29] = Terminal half life in dogs at the dose of 60 mg/kg.; assay type: ADME, organism-based, Canis lupus familiaris; design: dose 60 mg/kg; settings: dog, in vivo; outline: as §2
Compound,MIC [1] [µg/mL],MIC [2] [µg/mL],MIC [3] [µg/mL],MIC [4] [µg/mL],MIC [5] [µg/mL],MIC [6] [µg/mL],MIC [7] [µg/mL],MIC [8] [µg/mL],MIC [10] [µg/mL],MIC [11] [µg/mL],MIC [12] [µg/mL],MIC [13] [µg/mL],MIC [14] [µg/mL],MIC [15] [µg/mL],Hydrolysis rate [17],ED50 [18] [mg/kg],MIC [19] [µg/mL],Hydrolysis rate [20],MIC [21] [µg/mL],Hydrolysis rate [22],other results
CO/N=C(\C(=O)N[C@@H]1C(=O)N2C(C(=O)[O-])=C(C[n+]3csc(CCO)c3C)CS[C@H]12)c1csc(N)n1,8,0.06,0.03,4,0.125,16,16,4,2,0.03,0.03,0.125,0.03,4,–,–,–,–,–,–,RAP [9]: 1; Dose ratio [16]: 1.27
CO/N=C(\C(=O)N[C@@H]1C(=O)N2C(C(=O)[O-])=C(C[n+]3ccc4ccsc4c3)CS[C@H]12)c1csc(N)n1,2,0.015,< 0.008,8,0.03,> 128,4,4,1,< 0.008,0.015,0.06,0.03,4,0.2,0.02,1,0.7,< 0.008,7.1,ED50 [23]: 9.5 mg/kg; MIC [24]: 4 µg/mL; Hydrolysis rate [25]: 0.4; ED50 [26]: 0.4 mg/kg; Hydrolysis rate [27]: 6.9
CO/N=C(\C(=O)N[C@@H]1C(=O)N2C(C(=O)[O-])=C(C[n+]3cccc4c(N)cccc43)CS[C@H]12)c1csc(N)n1,2,0.015,< 0.008,8,0.06,128,2,2,1,0.015,0.015,0.06,0.015,2,0.7,< 0.03,0.5,1.1,0.03,0.2,ED50 [23]: 6 mg/kg; MIC [24]: 2 µg/mL; Hydrolysis rate [25]: 0.6; ED50 [26]: 0.2 mg/kg; Hydrolysis rate [27]: 6.8
CO/N=C(\C(=O)N[C@@H]1C(=O)N2C(C(=O)[O-])=C(C[n+]3cccc4sccc43)CS[C@H]12)c1csc(N)n1,2,0.06,0.015,4,0.125,128,4,4,0.5,0.03,0.03,0.25,0.06,1,0.2,0.04,1,0.2,0.03,6.2,ED50 [23]: 9.3 mg/kg; MIC [24]: 2 µg/mL; Hydrolysis rate [25]: 0.2; ED50 [26]: 0.6 mg/kg; Hydrolysis rate [27]: 0.7
CO/N=C(\C(=O)N[C@@H]1C(=O)N2C(C(=O)[O-])=C(C[n+]3ccc4sc(C)cc4c3)CS[C@H]12)c1csc(N)n1,2,0.015,< 0.008,4,0.06,> 128,8,4,0.5,< 0.008,< 0.008,0.06,0.015,1,–,–,–,–,–,–,Percent of dose recovered in urine [28]: 64%; half-life [29]: 1.67 h
